# Tests used:
# VERO cell line = experiment: Cytotoxicity assay against Vero cell line; type: cell-based, monkey; conditions: read-out: cytotoxicity CC50 in VERO cell line; VERO cells, 72 h, resazurin
# [1] = tested on: chloroquine-resistant strain K1 of Plasmodium falciparum; experiment: In vitro antimalarial assay; type: cell-based; conditions: for IC50: Plasmodium falciparum, K1, 72 h, read-out: IC50 PfK1; for selectivity index (SI) PfK1: ratio CC50 (VERO)/IC50 (PfK1)
# [2] = tested on: chloroquine-sensitive strain 3D7 of Plasmodium falciparum; experiment: In vitro antimalarial assay; type: cell-based; conditions: for IC50: Plasmodium falciparum, 3D7, 72 h, read-out: IC50 Pf3D7; for selectivity index (SI) Pf3D7: ratio CC50 (VERO)/IC50 (Pf3D7); for activity in CQ-sensitive strain (in words): 3D7
# [3] = tested on: Plasmodium yoelii nigeriensis (a multidrug-resistant) parasite; experiment: In vivo antimalarial assay in Swiss mice; conditions: for cure on day 28: cured/treated; for survival on day 28: survivors/treated
# Method in brief: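 Multidrug-resistant P. yoelii nigeriensis infection in albino Swiss mice, five per group. Test compound given orally at 100 mg/kg daily × 4 days. Reference: α/β-arteether 7.5 mg/kg × 3 days. Untreated infected controls were included. Parasitaemia was assessed by Giemsa-stained smears, with % suppression on day 4 post infection. Survival and cure were followed to day 28, and MST was recorded.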
# [4] = Cytotoxicity assay against Vero cell line; type: cell-based, monkey; conditions: monkey, Vero cells (monkey kidney cell line)
# [5] = 100 mg/kg × 4 days, oral, P. yoelii-MDR
# [6] = 7.5 mg/kg × 3 days, reference drug
smiles,measurement,setting,value
"CC(C)CC(CN1CCOCC1)N(C)c1ccnc2cc(Cl)ccc12 (centres unmarked) [9b, 7-Chloro-N-methyl-N-(4-methyl-1-morpholinopentan-2-yl)quinolin-4-amine]",CC50,VERO cell line,50.8 µM
same,IC50,[1],1190 ± 530 nM
same,selectivity index (SI) PfK1,[1],43
same,IC50,[2],1160 ± 260 nM
same,selectivity index (SI) Pf3D7,[2],44
"CC(C)C[C@@H](CN1CCCCC1)N(C)c1ccnc2cc(Cl)ccc12 [9c, (S)-7-Chloro-N-methyl-N-(4-methyl-1-(piperidin-1-yl)pentan-2-yl)quinolin-4-amine]",IC50,[1],420 ± 230 nM
same,selectivity index (SI) PfK1,[1],166
same,IC50,[2],150 ± 140 nM
same,selectivity index (SI) Pf3D7,[2],463
"CC(C)C[C@@H](CN1CCCC1)N(C)c1ccnc2cc(Cl)ccc12 [9d, (S)-7-Chloro-N-methyl-N-(4-methyl-1-(pyrrolidin-1-yl)pentan-2-yl)quinolin-4-amine]",IC50,[1],180 ± 150 nM
same,selectivity index (SI) PfK1,[1],261
same,MST,"[3]; 100 mg/kg × 4 days, oral",9.4 days
same,% suppression on day 4 post infection,[3]; [5],99.99%
same,cure on day 28,"[3]; 100 mg/kg × 4 days, oral",0/5 cured
same,survival on day 28,"[3]; 100 mg/kg × 4 days, oral",0/5
same,IC50,[2],80 nM
same,selectivity index (SI) Pf3D7,[2],588
"CCN(CC)C[C@H](CC(C)C)N(C)c1ccnc2cc(Cl)ccc12 [9e, (S)-N^2-(7-Chloroquinolin-4-yl)-N^1,N^1-diethyl-N^2,4-dimethylpentane-1,2-diamine]",IC50,[1],540 ± 30 nM
same,selectivity index (SI) PfK1,[1],112
same,IC50,[2],230 ± 100 nM
same,selectivity index (SI) Pf3D7,[2],262
"CC(C)C[C@@H](CN1CCOCC1)N(C)c1ccnc2cc(C(F)(F)F)ccc12 [9f, (S)-N-Methyl-N-(4-methyl-1-morpholinopentan-2-yl)-7-(trifluoromethyl)quinolin-4-amine]",IC50,[1],2250 ± 770 nM
same,selectivity index (SI) PfK1,[1],30
same,IC50,[2],2720 ± 1440 nM
same,selectivity index (SI) Pf3D7,[2],25
"CC(C)C[C@@H](CN1CCCCC1)N(C)c1ccnc2cc(C(F)(F)F)ccc12 [9g, (S)-N-Methyl-N-(4-methyl-1-(piperidin-1-yl)pentan-2-yl)-7-(trifluoromethyl)quinolin-4-amine]",IC50,[1],2040 ± 400 nM
same,selectivity index (SI) PfK1,[1],21
same,IC50,[2],2000 ± 60 nM
same,selectivity index (SI) Pf3D7,[2],21
"CC(C)C[C@@H](CN1CCCC1)N(C)c1ccnc2cc(C(F)(F)F)ccc12 [9h, (S)-N-Methyl-N-(4-methyl-1-(pyrrolidin-1-yl)pentan-2-yl)-7-(trifluoromethyl)quinolin-4-amine]",IC50,[1],1600 ± 910 nM
same,selectivity index (SI) PfK1,[1],33
same,IC50,[2],1240 nM
same,selectivity index (SI) Pf3D7,[2],42
"CCN(CC)C[C@H](CC(C)C)N(C)c1ccnc2cc(C(F)(F)F)ccc12 [9i, (S)-N^1,N^1-diethyl-N^2,4-dimethyl-N^2-(7-(trifluoromethyl)quinolin-4-yl)pentane-1,2-diamine]",IC50,[1],2500 ± 1030 nM
same,selectivity index (SI) PfK1,[1],21
same,IC50,[2],3800 ± 1050 nM
same,selectivity index (SI) Pf3D7,[2],14
"CN(c1ccnc2cc(Cl)ccc12)[C@@H](Cc1ccccc1)CN1CCOCC1 [10a, (S)-7-Chloro-N-methyl-N-(1-morpholino-3-phenylpropan-2-yl)quinolin-4-amine]",IC50,[1],1380 ± 70 nM
same,selectivity index (SI) PfK1,[1],24
same,IC50,[2],1200 ± 780 nM
same,selectivity index (SI) Pf3D7,[2],28
"CN(c1ccnc2cc(Cl)ccc12)[C@@H](Cc1ccccc1)CN1CCCCC1 [10b, (S)-7-Chloro-N-methyl-N-(1-phenyl-3-(piperidin-1-yl)propan-2-yl)quinolin-4-amine]",IC50,[1],490 ± 150 nM
same,selectivity index (SI) PfK1,[1],142
same,IC50,[2],280 ± 130 nM
"CN(c1ccnc2cc(Cl)ccc12)[C@@H](Cc1ccccc1)CN1CCCC1 [10c, (S)-7-Chloro-N-methyl-N-(1-phenyl-3-(pyrrolidin-1-yl)propan-2-yl)quinolin-4-amine]",IC50,[1],100 nM
same,selectivity index (SI) PfK1,[1],577
same,MST,"[3]; 100 mg/kg × 4 days, oral",9 days
same,% suppression on day 4 post infection,[3]; [5],93.99%
same,cure on day 28,"[3]; 100 mg/kg × 4 days, oral",0/5 cured
same,survival on day 28,"[3]; 100 mg/kg × 4 days, oral",0/5
same,IC50,[2],60 ± 160 nM
same,selectivity index (SI) Pf3D7,[2],963
"CCN(CC)C[C@H](Cc1ccccc1)N(C)c1ccnc2cc(Cl)ccc12 [10d, (S)-N^2-(7-Chloroquinolin-4-yl)-N^1,N^1-diethyl-N^2-methyl-3-phenylpropane-1,2-diamine]",IC50,[1],330 ± 60 nM
same,selectivity index (SI) PfK1,[1],240
same,IC50,[2],210 ± 110 nM
same,selectivity index (SI) Pf3D7,[2],376
"CN(c1ccnc2cc(C(F)(F)F)ccc12)[C@@H](Cc1ccccc1)CN1CCOCC1 [10e, (S)-N-Methyl-N-(1-morpholino-3-phenylpropan-2-yl)-7-(trifluoromethyl)quinolin-4-amine]",activity in CQ-sensitive strain (in words),[2],inactive
same,IC50,[2],3890 ± 500 nM
"CN(c1ccnc2cc(C(F)(F)F)ccc12)[C@@H](Cc1ccccc1)CN1CCCCC1 [10f, (S)-N-Methyl-N-(1-phenyl-3-(piperidin-1-yl)propan-2-yl)-7-(trifluoromethyl)quinolin-4-amine]",activity in CQ-sensitive strain (in words),[2],inactive
same,IC50,[2],1370 ± 520 nM
"CN(c1ccnc2cc(C(F)(F)F)ccc12)[C@@H](Cc1ccccc1)CN1CCCC1 [10g, (S)-N-Methyl-N-(1-phenyl-3-(pyrrolidin-1-yl)propan-2-yl)-7-(trifluoromethyl)quinolin-4-amine]",IC50,[1],1770 nM
same,selectivity index (SI) PfK1,[1],22
same,MST,"[3]; 100 mg/kg × 4 days, oral",7.2 days
same,% suppression on day 4 post infection,[3]; [5],62.30%
same,cure on day 28,"[3]; 100 mg/kg × 4 days, oral",0/5 cured
same,survival on day 28,"[3]; 100 mg/kg × 4 days, oral",0/5
same,IC50,[2],680 ± 160 nM
same,selectivity index (SI) Pf3D7,[2],58
"CCN(CC)C[C@H](Cc1ccccc1)N(C)c1ccnc2cc(C(F)(F)F)ccc12 [10h, (S)-N^1,N^1-Diethyl-N^2-methyl-3-phenyl-N^2-(7-(trifluoromethyl)quinolin-4-yl)propane-1,2-diamine]",activity in CQ-sensitive strain (in words),[2],inactive
same,IC50,[2],1750 ± 160 nM
"CN(CCCN1CCCCC1)c1ccnc2cc(Cl)ccc12 [11a, 7-Chloro-N-methyl-N-(3-(piperidin-1-yl)propyl)quinolin-4-amine]",CC50,VERO cell line,107 µM
same,IC50,[1],60 ± 40 nM
same,selectivity index (SI) PfK1,[1],1782
same,IC50,[2],40 nM
"CN(CCCN1CCCC1)c1ccnc2cc(Cl)ccc12 [11b, 7-Chloro-N-methyl-N-(3-(pyrrolidin-1-yl)propyl)quinolin-4-amine]",CC50,VERO cell line,80.2 µM
same,IC50,[1],110 ± 70 nM
same,selectivity index (SI) PfK1,[1],729
same,MST,"[3]; 100 mg/kg × 4 days, oral",8.8 days
same,% suppression on day 4 post infection,[3]; [5],99.8%
same,cure on day 28,"[3]; 100 mg/kg × 4 days, oral",0/5 cured
same,survival on day 28,"[3]; 100 mg/kg × 4 days, oral",0/5
same,IC50,[2],190 nM
same,selectivity index (SI) Pf3D7,[2],422
"CN(CCCN1CCOCC1)c1ccnc2cc(C(F)(F)F)ccc12 [11c, N-Methyl-N-(3-morpholinopropyl)-7-(trifluoromethyl)quinolin-4-amine]",IC50,[1],820 ± 60 nM
same,selectivity index (SI) PfK1,[1],>243
same,IC50,[2],880 ± 280 nM
same,selectivity index (SI) Pf3D7,[2],>227
"CN(CCCN1CCCC1)c1ccnc2cc(C(F)(F)F)ccc12 [11d, N-Methyl-N-(3-(pyrrolidin-1-yl)propyl)-7-(trifluoromethyl)quinolin-4-amine]",CC50,VERO cell line,78.2 µM
same,IC50,[1],310 ± 150 nM
same,selectivity index (SI) PfK1,[1],252
same,MST,"[3]; 100 mg/kg × 4 days, oral",8.8 days
same,% suppression on day 4 post infection,[3]; [5],99.85%
same,cure on day 28,"[3]; 100 mg/kg × 4 days, oral",0/5 cured
same,survival on day 28,"[3]; 100 mg/kg × 4 days, oral",0/5
same,IC50,[2],90 ± 20 nM
"COc1cc([C@@H]2c3cc4c(cc3[C@H](O)[C@H]3COC(=O)[C@H]23)OCO4)cc(OC)c1OC [Podophyllotoxin, reference compound]",CC50 at 72 h,[4],4 µM
"CCN(CC)CCCC(C)Nc1ccnc2cc(Cl)ccc12 (centres unmarked) [chloroquine, reference compound]",IC50,[1],795 ± 150 nM
"CCO[C@H]1O[C@@H]2O[C@@]3(C)CC[C@H]4[C@H](C)CC[C@@H]([C@H]1C)[C@@]24OO3 [α/β-arteether, reference compound]",% suppression on day 4 post infection,[3]; [6],100%
same,MST,[3]; [6],>28 days
same,cure on day 28,[3]; [6],5/5 cured
same,survival on day 28,[3]; [6],5/5

# From paper PMC8158791 (ACS Omega, 2021)
